# STEP inh: STEP phosphatase inhibitors, primary screen, biochemical, fluorescence intensity, uHTS; Tyrosine-protein phosphatase non-receptor type 5 (Homo sapiens), P54829; recombinant STEP, OMFP fluorogenic substrate; inhibition, % at 20 µM; 360,000 tested, 0.25% active; AID 588621, 2011;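 active = inhibition at 20 µM, scaled per plate between control wells, above about 37%, limit read from the data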
#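 Also added – OMFP at 25 µM · Test system – STEP tyrosine phosphatase · Technique – FITC-channel fluorescence of OMFP product · Schedule – 20 min at room temperature, dark · Evaluation – control-normalized % inhibition with plate pattern correction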
# Scp1 inh: Scp-1 phosphatase inhibitors, primary screen, biochemical, colorimetric, uHTS | Recombinant Scp1, phosphopeptide, malachite green phosphate absorbance | inhibition, % at 20 µM | 340,000 tested, 0.88% active;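 active = inhibition above about 50% at 20 µM, limit read from the data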
# Target sequence (Q9GZU7 76-261 limits assumed): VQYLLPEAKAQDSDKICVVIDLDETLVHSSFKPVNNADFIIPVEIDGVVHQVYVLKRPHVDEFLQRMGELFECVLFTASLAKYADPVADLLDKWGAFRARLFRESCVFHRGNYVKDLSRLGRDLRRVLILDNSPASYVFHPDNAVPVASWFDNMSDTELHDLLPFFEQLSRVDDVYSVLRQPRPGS
#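 Assay system: SCP-1 catalytic fragment, aa 76-261 | Buffer or medium: Tris acetate buffer pH 5.5 with MgCl2 and Tween-20 | Compound: One concentration, 20 µM, with 1.0% DMSO | Also added: Phospho 17-mer peptide substrate | Signal: Absorbance at 630 nm | Incubation: 45 min enzyme reaction at room temperature | Measure: % inhibition of SCP-1 phosphate liberation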
# SUMO1-SIM PPI: modulators of SUMO1 protein-protein interactions, primary screen, biochemical, uHTS; AID 602429, 2012; Small ubiquitin-related modifier 1 (Homo sapiens), P63165; inhibition, % at 20 µM; SUMO1 binding to a labelled peptide, TR-FRET, 1 h; 360,000 tested, 0.33% active; in the data active = inhibition above about 37%
# Target sequence (P63165 whole entry, looked up): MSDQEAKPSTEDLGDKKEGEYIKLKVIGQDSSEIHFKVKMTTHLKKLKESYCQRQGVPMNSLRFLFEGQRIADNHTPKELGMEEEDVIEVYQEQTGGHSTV
# LMPTP block: LMPTP phosphatase inhibitors, primary screen, biochemical, fluorescence intensity, uHTS | recombinant LMPTP-A, OMFP fluorogenic substrate | inhibition, % at 20 µM | 360,000 tested, 0.22% active | AID 651560, 2012;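 active = compounds that cut the enzyme signal by at least half of the control window in the single-dose screen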
# Target sequence (P24666 whole entry, looked up): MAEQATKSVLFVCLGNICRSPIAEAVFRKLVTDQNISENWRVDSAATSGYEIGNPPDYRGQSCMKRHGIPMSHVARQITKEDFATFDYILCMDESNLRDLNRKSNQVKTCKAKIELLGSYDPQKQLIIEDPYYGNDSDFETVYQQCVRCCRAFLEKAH
#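 Test system: LMPTP-A, protein tyrosine phosphatase of low molecular weight; Input: 0.625 nM enzyme; Incubation: 50 min dark incubation at room temperature; Signal: endpoint fluorescence intensity from OMFP dephosphorylation; Read-out basis: % inhibition versus control wells.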
# FAS-TE inh: FAS thioesterase domain inhibitors, primary screen, biochemical, fluorescence intensity, uHTS; recombinant FAS-TE, OMFH fluorogenic substrate, fluorescence endpoint; inhibition, % at 15 µM; 360,000 tested, 0.67% active; AID 602261, 2012;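 active = compounds whose normalised, plate-corrected inhibition of enzyme fluorescence in the single-dose primary screen is 50% or more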
# FAS-TE inh conf: FAS thioesterase domain inhibitors, confirmation, biochemical, fluorescence intensity, single concentration; shares compounds with FAS-TE inh; recombinant FAS-TE, OMFH fluorogenic substrate; inhibition, % at 15 µM; 2,300 tested, 45% active;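 active = compounds inhibiting the enzyme by at least 50% at 15 µM in any one of the replicates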
# A number is an active result; i = inactive; nt = no result shown. This is a sample that favours compounds with a hit; in the whole collection about 1.9% have one here.
SMILES,STEP inh,Scp1 inh,SUMO1-SIM PPI,LMPTP block,FAS-TE inh,FAS-TE inh conf
O=C(NCCN1CCC2(CC1)C(=O)NCN2c1cccc(F)c1)c1ccc2ccccc2c1,nt,nt,i,i,i,nt
O=[N+]([O-])c1cccc(CN2CC=C(c3ccc(F)cc3)CC2)c1,i,i,i,i,57,53
Cc1ccc(C(O)(C(=O)OC(C)C)C(O)c2ccc(F)cc2)cc1 (stereo not drawn),nt,nt,i,i,nt,nt
O=c1oc2ccccc2c(O)c1C(c1ccc([N+](=O)[O-])cc1)c1c(O)c2ccccc2oc1=O,i,i,i,i,76,82
CCC(c1nnnn1-c1ccc(OC)cc1)N1CCC2(CC1)C(=O)NCN2c1ccccc1 (stereo not drawn),i,nt,i,i,i,nt
COc1ccc(/C=N\N=C(N)N)cc1,i,i,i,i,i,nt
CCCCCN1C(=O)c2cc(OC)ccc2[C@@]2(C(=O)OCC)Cc3cc(OC)ccc3[C@@H]12,nt,nt,i,i,52,i
O=c1[nH]c2ccccc2n1C1CCN(C(c2cccc3ccccc23)c2nnnn2-c2ccc3c(c2)OCCO3)CC1 (stereo not drawn),i,nt,i,i,72,i
Oc1ccc(O)c2c1C1(Cl)C(Cl)=C(Cl)C2(Cl)C1(Cl)Cl,i,i,i,i,51,50
O=c1[nH]c2ccccc2n1C1CCN(C(c2cc3ccccc3o2)c2nnnn2-c2ccc3c(c2)OCCO3)CC1 (stereo not drawn),i,nt,i,i,66,i
C/C(=N\N1CCCCC1c1cccnc1)c1c(O)n(C2CCCCC2)c(=S)[nH]c1=O (stereo not drawn),i,i,i,i,70,i
Cc1cc(/C=C2\C(=O)NC(=O)N(c3ccc(F)cc3)C2=O)c(C)n1-c1ccc(C(=O)O)cc1,i,i,i,i,i,nt
Oc1c(Br)c(Br)c(Br)c(Br)c1Br,i,i,i,i,60,72
CCOC(=O)[C@]12Cc3c(cc(OC)c(OC)c3OC)[C@H]1N(C1CCCCC1)C(=O)c1ccccc12,nt,nt,i,i,81,62
O=C1CC=C2C3CC4N(CCC45c4ccccc4N1C25)CC3=CCO (stereo not drawn),i,i,i,i,i,nt
COc1ccc(C(c2nnnn2-c2ccc3c(c2)OCCO3)N2CCC3(CC2)C(=O)NCN3c2ccccc2)cc1 (stereo not drawn),i,nt,i,i,63,i
N#Cc1ccc2nc(-c3ccc(CN4CCC(n5c(=O)[nH]c6ccccc65)CC4)cc3)c(-c3ccccc3)nc2c1,nt,nt,i,i,93,i
CC[N+]12CCC(CC1)C(=C(c1ccccc1)c1ccccc1)C2,i,i,i,i,i,nt
CCOC(=O)[C@]12Cc3ccc(C)cc3[C@H]1N(C1CCCCC1)C(=O)c1cc(OC)ccc12,nt,nt,i,i,77,28
COC(=O)C1=C(c2ccc(-c3ccccc3)c(F)c2)C[C@@H]2CC[C@H]1N2C(=O)NC1Cc2ccccc2C1,i,i,i,i,53,i
C[C@@H]1CN([C@@H](C)CO)C(=O)CCCn2nncc2CO[C@H]1CN(C)C(=O)Oc1ccccc1,i,nt,i,i,i,nt
CCOC(=O)[C@]12Cc3cc(C)ccc3[C@H]1N(C1CCCCC1)C(=O)c1ccccc12,nt,nt,i,i,82,33
O=c1[nH]c2ccccc2n1C1CCN(C(CCc2ccccc2)c2nnnn2C2CCCCC2)CC1 (stereo not drawn),i,nt,i,i,55,i
CCOC(=O)[C@]12Cc3cc(Cl)ccc3[C@H]1N(C1CCCCC1)C(=O)c1cc(OC)ccc12,nt,nt,i,i,84,39
COC(=O)C1=C(C(=O)OC)SC2(S1)C(C(=O)OC)=C(C(=O)OC)Sc1c2ssc1=O,i,i,i,i,i,nt
SMILES,STEP inh,Scp1 inh,SUMO1-SIM PPI,LMPTP block,FAS-TE inh,FAS-TE inh conf
CC(CC(C)(C)N1CC1)=NNC(=O)Nc1cccc2ccccc12,i,i,i,i,i,nt
COC1CC2C=C(C)C=CC=CC(=O)NC(c3ccccc3)CC=CCCC(O)CC(=O)C2=C1O (stereo not drawn),i,nt,i,i,i,nt
COc1ccc(CN2Cc3cc(N4CCCCC4)ccc3-n3nncc3C2)cc1,i,nt,i,i,i,nt
c1ccc(CNc2c3c(nc4ccccc24)CCC3)cc1,i,i,i,i,i,nt
Cc1cccc(C)c1-n1nnnc1C(c1cccc2ccccc12)N1CCC(n2c(=O)[nH]c3ccccc32)CC1 (stereo not drawn),i,nt,i,i,86,i
CCOC(=O)[C@]12Cc3ccc(C)cc3[C@H]1N(C1CCCCC1)C(=O)c1ccccc12,nt,nt,i,i,80,24
O=C1C(Br)C2CCC1C2C(=O)O (stereo not drawn),i,nt,i,i,i,nt
O=C1NCN(c2ccccc2)C12CCN(C(CCc1ccccc1)c1nnnn1-c1ccc3c(c1)OCCO3)CC2 (stereo not drawn),i,nt,i,i,65,i
CCOC(=O)[C@]12Cc3cc(OC)ccc3[C@H]1N(C)C(=O)c1cc(OC)ccc12,nt,nt,i,i,i,nt
COc1ccc(C(c2nnnn2C2CCCC2)N2CCC3(CC2)C(=O)NCN3c2ccccc2)cc1 (stereo not drawn),i,nt,i,i,i,nt
C[C@@]12CC[C@@H](c3cc4c(cc3C1)OCO4)N2c1ccccc1,nt,nt,i,i,nt,nt
CCOC(=O)[C@]12Cc3cc(Cl)ccc3[C@H]1N(C)C(=O)c1cc(OC)ccc12,nt,nt,i,i,i,nt
CC(C)(C)n1nnnc1C(CCc1ccccc1)N1CCC2(CC1)C(=O)NCN2c1ccccc1 (stereo not drawn),i,nt,i,i,i,nt
O=C1NCN(c2ccccc2)C12CCN(C(c1cccc3ccccc13)c1nnnn1C1CCCC1)CC2 (stereo not drawn),i,nt,i,i,77,i

# Bioassay records deposited in PubChem by Sanford-Burnham Center for Chemical Genomics.
